Eight compounds from ChEMBL document CHEMBL1154447, “Synthesis, antimicrobial activity, pharmacophore analysis of some new 2-(substitutedphenyl/benzyl)-5-[(2-benzofuryl)carboxamido]benzoxazoles” (2008) can be followed below.

≈ marks a conversion by molar mass, not a printed value.

Assay type in all cases: functional
For assay [1], the system named is Klebsiella pneumoniae. Briefly: Antibacterial activity against Klebsiella pneumoniae isolate containing extended spectrum beta lactamase after 24 hrs by twofold serial dilution technique. Put shortly:
(§1)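 Broth microdilution in Mueller-Hinton broth. Isolates were subcultured overnight on MHA at 37 °C and passaged at least twice. McFarland 0.5 cultures […] were diluted to 10⁵ cfu/ml, giving 10⁴ cfu/ml per well, over two-fold compound dilutions. Plates were incubated at 37 °C in a humid chamber for 24 h. MIC was the lowest concentration completely inhibiting macroscopic growth. Triplicate per run.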

Assay [2] deals with Klebsiella pneumoniae. Briefly: Antibacterial activity against Klebsiella pneumoniae RSHM 574 after 24 hrs by twofold serial dilution technique. The essentials: as §1
Assay [3] has as its system Pseudomonas aeruginosa. Briefly: Antibacterial activity against gentamicin-resistant Pseudomonas aeruginosa isolate after 24 hrs by twofold serial dilution technique. Put shortly:
(§2)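 Broth microdilution in Mueller-Hinton broth. Strains were subcultured overnight on MHA at 37 °C and passaged at least twice. McFarland 0.5 cultures […] were diluted to 10⁵ cfu/ml, giving 10⁴ cfu/ml per well, against two-fold dilutions from 1000 to 0.06. Solvent and medium controls were included. Plates were held at 37 °C in a humid chamber for 24 h, in triplicate. MIC is the lowest concentration with no macroscopic growth.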

Assay [4] has as its system Pseudomonas aeruginosa. Briefly: Antibacterial activity against Pseudomonas aeruginosa […] after 24 hrs by twofold serial dilution technique. The essentials:
as §1

The subject of assay [5] is Escherichia coli. Briefly: Antibacterial activity against Escherichia coli isolate containing extended spectrum beta lactamase after 24 hrs by twofold serial dilution technique. Put shortly: as §1
Assay [6] concerns Escherichia coli. Put plainly: Antibacterial activity against Escherichia coli ATCC 25922 after 24 hrs by twofold serial dilution technique. The conditions noted are these: ATCC 25922, 24 h. Put shortly:
as §1

For assay [7], the system named is Bacillus subtilis. Put plainly: Antibacterial activity against ceftriaxone-resistant Bacillus subtilis isolate after 24 hrs by twofold serial dilution technique. Put shortly:
as §2

In assay [8] the test system is Bacillus subtilis. Put plainly: Antibacterial activity against Bacillus subtilis ATCC 6633 after 24 hrs by twofold serial dilution technique. The conditions noted are these: ATCC 6633, 24 h. Put shortly: as §2
The test system of assay [9] is Staphylococcus aureus. Put plainly: Antibacterial activity against methicillin-resistant Staphylococcus aureus isolate after 24 hrs by twofold serial dilution technique. The essentials:
as §2

Assay [10] concerns Staphylococcus aureus. Briefly: Antibacterial activity against Staphylococcus aureus ATCC 25923 after 24 hrs by twofold serial dilution technique. The conditions noted are these: ATCC 25923, 24 h. Put shortly:
as §1

Assay [11] has as its system Candida albicans. Briefly: Antifungal activity against biofilm-positive Candida albicans isolate after 48 hrs by twofold serial dilution technique. The essentials: (§3)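 Yeasts were subcultured on SDA at 35 °C for 24-48 h and passaged twice. Broth microdilution followed CLSI M27-A in RPMI-1640 with L-glutamine, MOPS-buffered to pH 7. Inoculum was McFarland 0.5 (10⁶ cfu/ml) diluted to 10⁴ cfu/ml, giving 10³ cfu/ml per well. Incubated at 35 °C in a humid chamber and read at 48 h as the lowest concentration with no macroscopic growth. Triplicate per run.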

The test system of assay [12] is Candida albicans. Put plainly: Antifungal activity against Candida albicans ATCC 10231 after 48 hrs by twofold serial dilution technique. The conditions noted are these: ATCC 10231, 48 h. Put shortly:
as §3

The next assay concerns Pichia kudriavzevii. Briefly: Antifungal activity against Candida krusei ATCC 6258 after 48 hrs by twofold serial dilution technique. The conditions noted are these: ATCC 6258, 48 h. The essentials:
as §3

As for `O=C(Nc1ccc2oc(Cc3ccccc3)nc2c1)c1cc2ccccc2o1`, the MIC was found to be 62.5 µg/mL (≈ 170 µM) in the assay on Klebsiella pneumoniae [1]; 62.5 µg/mL (≈ 170 µM) with Klebsiella pneumoniae [2]; 62.5 µg/mL (≈ 170 µM) with Pseudomonas aeruginosa [3]; 31.2 µg/mL (≈ 84.8 µM) against Pseudomonas aeruginosa [4]; 62.5 µg/mL (≈ 170 µM) against Escherichia coli [5]; 62.5 µg/mL (≈ 170 µM) against Escherichia coli [6]. Besides, the MIC was found to be 125 µg/mL (≈ 339 µM) with Bacillus subtilis [7]; 125 µg/mL (≈ 339 µM) against Bacillus subtilis [8]; 62.5 µg/mL (≈ 170 µM) in the assay with Staphylococcus aureus [9]; 125 µg/mL (≈ 339 µM) against Staphylococcus aureus [10]; 31.2 µg/mL (≈ 84.8 µM) against Candida albicans [11]; 62.5 µg/mL (≈ 170 µM) in the assay with Candida albicans [12]. In addition, in the assay with Pichia kudriavzevii, the MIC was determined as 31.2 µg/mL (≈ 84.8 µM).

Take `CO[C@H]1/C=C/O[C@@]2(C)Oc3c(C)c(O)c4c(O)c(c(/C=N/N5CCN(C)CC5)c(O)c4c3C2=O)NC(=O)/C(C)=C\C=C\[C@H](C)[C@H](O)[C@@H](C)[C@@H](O)[C@@H](C)[C@H](OC(C)=O)[C@@H]1C` [RIFAMPIN]: the MIC in the assay on Klebsiella pneumoniae [1] is 7.8 µg/mL (≈ 9.48 µM); in the assay on Klebsiella pneumoniae [2], 1.9 µg/mL (≈ 2.31 µM); against Pseudomonas aeruginosa [3] it was greater than 500 µg/mL; against Pseudomonas aeruginosa [4], greater than 500 µg/mL; against Escherichia coli [5] it was 3.9 µg/mL (≈ 4.74 µM); in the assay on Escherichia coli [6] it was 1.9 µg/mL (≈ 2.31 µM). Also, the MIC stood at 3.9 µg/mL (≈ 4.74 µM) against Bacillus subtilis [7], 0.12 µg/mL (≈ 0.146 µM) in the assay with Bacillus subtilis [8], 0.9 µg/mL (≈ 1.09 µM) with Staphylococcus aureus [9] and 0.06 µg/mL (≈ 0.0729 µM) against Staphylococcus aureus [10].

As to `CCc1ccc(-c2nc3cc(NC(=O)c4cc5ccccc5o4)ccc3o2)cc1`, the MIC came to 125 µg/mL (≈ 327 µM) with Klebsiella pneumoniae [1]; 62.5 µg/mL (≈ 163 µM) in the assay on Klebsiella pneumoniae [2]; 62.5 µg/mL (≈ 163 µM) with Pseudomonas aeruginosa [3]; 62.5 µg/mL (≈ 163 µM) in the assay with Pseudomonas aeruginosa [4]; 125 µg/mL (≈ 327 µM) against Escherichia coli [5]; 62.5 µg/mL (≈ 163 µM) against Escherichia coli [6]. For the same compound, the MIC against Bacillus subtilis [7] came to 125 µg/mL (≈ 327 µM); in the assay on Bacillus subtilis [8], 500 µg/mL (≈ 1310 µM); against Staphylococcus aureus [9] it was 62.5 µg/mL (≈ 163 µM); in the assay on Staphylococcus aureus [10], 125 µg/mL (≈ 327 µM); in the assay on Candida albicans [11] it was 62.5 µg/mL (≈ 163 µM); in the assay on Candida albicans [12], 62.5 µg/mL (≈ 163 µM). This compound displayed an MIC with Pichia kudriavzevii of 125 µg/mL (≈ 327 µM).

Regarding `CC1(C)S[C@@H]2[C@H](NC(=O)[C@H](N)c3ccccc3)C(=O)N2[C@H]1C(=O)O.O.O.O` [AMPICILLIN TRIHYDRATE], the MIC in the assay with Klebsiella pneumoniae [1] is 15.6 µg/mL; in the assay on Klebsiella pneumoniae [2], 0.48 µg/mL; against Pseudomonas aeruginosa [3] it was greater than 500 µg/mL; with Pseudomonas aeruginosa [4], greater than 500 µg/mL; against Escherichia coli [5] it was greater than 15.6 µg/mL; against Escherichia coli [6], 3.9 µg/mL. Also, the MIC amounted to 0.48 µg/mL against Bacillus subtilis [7], 0.48 µg/mL in the assay with Bacillus subtilis [8], 1.9 µg/mL in the assay with Staphylococcus aureus [9] and 0.48 µg/mL against Staphylococcus aureus [10].

In the case of `OC(Cn1cncn1)(Cn1cncn1)c1ccc(F)cc1F` [FLUCONAZOLE], the MIC came out at 0.48 µg/mL (≈ 1.57 µM) against Candida albicans [11], 1.9 µg/mL (≈ 6.2 µM) in the assay on Candida albicans [12] and 15.6 µg/mL (≈ 51 µM) with Pichia kudriavzevii.

`O=C(Nc1ccc2oc(-c3ccc(F)cc3)nc2c1)c1cc2ccccc2o1`: the MIC against Klebsiella pneumoniae [1] was determined as 125 µg/mL (≈ 336 µM); against Klebsiella pneumoniae [2], 62.5 µg/mL (≈ 168 µM); against Pseudomonas aeruginosa [3], 62.5 µg/mL (≈ 168 µM); in the assay with Pseudomonas aeruginosa [4], 31.2 µg/mL (≈ 83.9 µM); with Escherichia coli [5], 125 µg/mL (≈ 336 µM); against Escherichia coli [6] it was 62.5 µg/mL (≈ 168 µM). Besides, the MIC with Bacillus subtilis [7] was 125 µg/mL (≈ 336 µM); in the assay with Bacillus subtilis [8], 500 µg/mL (≈ 1340 µM); against Staphylococcus aureus [9], 31.2 µg/mL (≈ 83.9 µM); in the assay on Staphylococcus aureus [10] it was 125 µg/mL (≈ 336 µM); in the assay on Candida albicans [11] it was 62.5 µg/mL (≈ 168 µM); against Candida albicans [12] it was 62.5 µg/mL (≈ 168 µM). In the assay on Pichia kudriavzevii, this compound registered an MIC of 125 µg/mL (≈ 336 µM).

Take `O=C(Nc1ccc2oc(-c3ccccc3Br)nc2c1)c1cc2ccccc2o1`: the MIC came to 125 µg/mL (≈ 289 µM) in the assay with Klebsiella pneumoniae [1]; 62.5 µg/mL (≈ 144 µM) in the assay on Klebsiella pneumoniae [2]; 62.5 µg/mL (≈ 144 µM) in the assay with Pseudomonas aeruginosa [3]; 62.5 µg/mL (≈ 144 µM) against Pseudomonas aeruginosa [4]; 125 µg/mL (≈ 289 µM) against Escherichia coli [5]; 62.5 µg/mL (≈ 144 µM) with Escherichia coli [6]. Moreover, the MIC came to 125 µg/mL (≈ 289 µM) against Bacillus subtilis [7]; 500 µg/mL (≈ 1150 µM) with Bacillus subtilis [8]; 31.2 µg/mL (≈ 72.1 µM) against Staphylococcus aureus [9]; 125 µg/mL (≈ 289 µM) in the assay on Staphylococcus aureus [10]; 62.5 µg/mL (≈ 144 µM) against Candida albicans [11]; 62.5 µg/mL (≈ 144 µM) against Candida albicans [12]. In the assay on Pichia kudriavzevii, this compound displayed an MIC of 250 µg/mL (≈ 577 µM).

Turning to `CC(C)(C)c1ccc(-c2nc3cc(NC(=O)c4cc5ccccc5o4)ccc3o2)cc1`, the MIC against Klebsiella pneumoniae [1] came to 125 µg/mL (≈ 305 µM); against Klebsiella pneumoniae [2], 62.5 µg/mL (≈ 152 µM); against Pseudomonas aeruginosa [3], 125 µg/mL (≈ 305 µM); with Pseudomonas aeruginosa [4], 62.5 µg/mL (≈ 152 µM); against Escherichia coli [5] it was 125 µg/mL (≈ 305 µM); in the assay with Escherichia coli [6] it was 62.5 µg/mL (≈ 152 µM). In addition, the MIC against Bacillus subtilis [7] stood at 125 µg/mL (≈ 305 µM); against Bacillus subtilis [8], 125 µg/mL (≈ 305 µM); against Staphylococcus aureus [9], 62.5 µg/mL (≈ 152 µM); against Staphylococcus aureus [10], 125 µg/mL (≈ 305 µM); against Candida albicans [11], 62.5 µg/mL (≈ 152 µM); against Candida albicans [12] it was 62.5 µg/mL (≈ 152 µM). The compound further gave an MIC with Pichia kudriavzevii of 125 µg/mL (≈ 305 µM).
